# From PubChem
# SKN-1 inh – inhibitors of C. elegans SKN-1. C. elegans VP596 Pgst-4::GFP/RFP ratio, acrylamide-induced, 24 h. inhibition, % at 21.8 µM. hit rate 0.49% among 360,000. AID 624304;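 active means interference check ratio from 0.5 to 1.5 plus GFP to RFP signal ratio inhibition reaching or exceeding a fixed threshold, cut at about 30% in these data, passing the limit was not always enough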
# iPSC survival up – hiPSC single-cell survival enhancement. survival enhancement, % at 20 µM. ATPlite luminescence; 100% = ROCK inhibitor wells, 0% = DMSO. hit rate 0.044% among 360,000. AID 602274; in the data active means survival enhancement above about 18%;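 further: cells exposed to compounds for 16 hours before the ATP read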
# CendR NRP1 mod – alters CendR peptide binding to human NRP-1. O14786. FAM-RPARPAR peptide binding to NRP-1, fluorescence polarization. inhibition, % at 25 µM. hit rate 0.85% among 360,000. AID 602438;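 active means inhibition or corrected inhibition above about 18%, plus a signal ratio from 0.5 to 1.5, limit read from the data, passing the limit was not always enough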
# MT1-MMP act inh – MT1-MMP (human) activation inhibition | P50281 | HT1080 RFP-PRO-GFP cells, GFP/RFP ratio fluorescence, overnight; percent of plate control window, DMSO zero | GFP/RFP ratio change, % at 20 µM | hit rate 0.061% among 360,000;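 active means GFP/RFP ratio change of at least 30% with cell ATP level not reduced by more than half and red fluorescence within 50% of control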
#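 Assay system: HT1080 cells carrying an RFP-PRO-GFP reporter | Dosing: Single dose of 20 µM compound, 1% DMSO final | Incubation: Cells overnight before dosing, compound overnight, 37 °C, 5% CO2 | Evaluation: GFP/RFP fluorescence ratio | Control set: DMSO and RFP-L50D-GFP cell wells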
# Starred values were filed as active, the others as inactive; / = not tested or not shown. Only some compounds are listed: those with a hit (about 1.4% of all), similar ones and a draw of the others.
SMILES,SKN-1 inh,iPSC survival up,CendR NRP1 mod,MT1-MMP act inh
CCN1CCN(C(=S)c2ccc(Cl)cc2)CC1,-3,1,-12,-2
Cc1nnc(CN(C)C(=O)CC2C(=O)NCCN2Cc2ccccc2C)o1 (stereo not drawn),-3,0,8,-1
O=C(Nc1ccc(F)cc1)c1cccc(N2C(=O)c3ccccc3C2=O)c1,6,0,-2,-2
O=c1c2ccccc2c(C=Nc2cccc(S(=O)(=O)NC3=NCCCCC3)c2)c(O)n1Cc1ccccc1,-12,0,-7,-4
COc1ccc(CCNC(=O)C2CCC(C(C)(C)C)CC2)cc1OC (stereo not drawn),11,0,34*,2
CCOC(=O)[C@]12CCCC=C1N(Cc1ccccc1)C(=O)[C@H](CC(=O)N1CCCCCC1)C2,5,/,4,-3
O=C(CC[C@H]1O[C@@H](n2ccc(=O)[nH]c2=O)[C@H](O)[C@@H]1O)NC1CCN(Cc2ccccc2)C1 (stereo partly drawn),-5,1,10,2
O=C(Nc1ccc(Cl)cc1Cl)C1=Cc2ccccc2OC1,37*,-4,-7,-4
CNCCCOc1ccc(C)cc1OC,-8,-1,3,3
CC(NCC(=O)NC(=O)NCCC1=CCCCC1)c1ccc(S(N)(=O)=O)cc1 (stereo not drawn),-1,2,3,3
COc1cccc(NC(=O)C(OC(=O)/C=C/c2ccc3c(c2)OCO3)c2ccccc2)c1 (stereo not drawn),-11,1,1,-12
CCOC(=O)C[C@H]1c2ccc(C(F)(F)F)cc2S(=O)(=O)N1Cc1ccccc1,2,-2,7,0
CCN(CC)S(=O)(=O)c1ccc(/C=C/C(=O)O)cc1,-4,1,33*,0
O=C(Nc1ccc(F)c(Cl)c1)c1ccc2c(c1)OCO2,-3,0,10,1
CC(=O)Nc1cccc(NC(=S)Nc2cccc3ccccc23)c1,25,0,30*,3
NS(=O)(=O)c1cccc(NC(=O)COC(=O)Cc2n[nH]c(=O)c3ccccc23)c1,-8,0,-1,-6
Cc1cccc(N2CCN(C(=O)c3ccnn3C)CC2)c1C,4,0,25*,1
COC(=O)n1c(=O)oc2ccccc21,-1,-5,26*,0
C[C@H](NC(=O)c1[nH]cnc1C(=O)Nc1ccc(Cl)cc1)c1ccccc1,5,1,37*,12
C=CCOC(=O)C1=C(C)OC(N)=C(C#N)C1c1ccco1 (stereo not drawn),7,0,10,-2
O=C(Nc1ccc(Cl)cc1)c1cc(S(=O)(=O)Nc2ccccn2)ccc1Cl,-4,1,24*,-8
CC1(Cc2ccc(Cl)cc2)C(=O)Nc2ccc(-c3cccnc3)cc21 (stereo not drawn),39*,-2,5,-20
COc1ccc(C2=NN(C(C)=O)C(c3cccs3)C2)cc1OC (stereo not drawn),21,1,-8,-2
O=C(/C=C/Nc1ccc(Oc2ccccc2)cc1)c1ccco1,82*,-1,2,-1
COc1ccc(-c2ccc(/C=C3/C(=N)N4C(C)=CSC4=NC3=O)o2)c([N+](=O)[O-])c1,43*,3,-31,16
SMILES,SKN-1 inh,iPSC survival up,CendR NRP1 mod,MT1-MMP act inh
CCCC(=O)N1CCCC(c2cc(C(=O)Nc3ccc4c(c3)OCO4)no2)C1 (stereo not drawn),7,-1,0,-2
O=C(Nc1ccc(Cl)cc1)NC1CCCCNC1=O (stereo not drawn),36*,-1,3,1
COC(=O)C1=C(C)NC(C)=C(C(=O)OC)C1c1ccc(OC(=O)c2ccco2)cc1,35*,14,6,4
Cc1cc(C)n(-c2nc3ccccc3n3cnnc23)n1,38*,2,10,11
CC(C)CN(C(=O)CN1CCN(c2ccc(F)cc2)CC1)c1c(N)n(CC(C)C)c(=O)[nH]c1=O,1,2,8,2
COc1ccc(C(=O)OCCc2ccc(O)cc2)cc1,-19,-3,9,7
Cc1ccc(C(=O)CNc2ccc(C)c(Cl)c2)cc1,-6,-1,30*,/
CC(OC(=O)c1cccc(S(=O)(=O)Nc2cccc(C(F)(F)F)c2)c1)C(=O)Nc1ccc2c(c1)OCCO2 (stereo not drawn),0,-1,31*,5
c1ccc(Nc2nc(-c3cccs3)cs2)nc1,72*,-3,0,-4
C[C@@H](NC(=O)c1[nH]cnc1C(=O)Nc1ccccc1)c1ccccc1,-4,1,9,8
CCC(C)N(C(=O)COC(=O)c1ccccc1SCC(=O)N1CCCC1)C1CCS(=O)(=O)C1 (stereo not drawn),-8,0,11,-2
CCCCOc1ccc(C(=O)N/C(=C/C=C/c2ccccc2)C(=O)NCCO)cc1,3,0,16,-2
